Screening results as filed in PubChem.
A selection: hits, their analogues and other compounds. The true share with any hit is near 4.8%.
CSC inhib = cancer stem cell inhibition; AID 2717; cancer stem cell-like cells viability, luminescence; 300,000 compounds, 1.1% hits; inhibition, % at 7.5 µM; in the data active = inhibition above about 75%; tested in HMLE shEcad cells
Beta apoptosis = beta cell apoptosis inhibition | 300,000 compounds, 0.8% hits | protection from apoptosis, % (no concentration beside the values) | INS-1E cytokine-induced death, ATP luminescence, 48 h; percent of positive-control rescue, neutral wells zero | AID 435005;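 active = Every replicate reaches about 75%, or at least half do and their mean reaches it too, limit read from the data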;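 also: 0% = cytokine-treated negative control wells and 100% = positive control rescue; higher means more ATP so stronger rescue from cytokine killing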
T cruzi inh = blocks replication of Trypanosoma cruzi | AID 1885 | T. cruzi beta-gal in NIH3T3, luminescence, 90 h | inhibition, % (test concentration not listed) | 300,000 compounds, 1.4% hits;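 active = mean inhibition across valid replicates above about 55%, limit read from the data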;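 also: signal also drops with host cell toxicity which is not excluded here; 0% = plate median of DMSO wells and 100% = zero luminescence signal; higher percent means less beta-gal luminescence so fewer parasites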
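Incubation – ≥90 h infection period, 3 h prior cell attachment · System – NIH/3T3 fibroblasts plus reporter T. cruzi · Doses – compound pinned at 50 nL/well, DMSO · Read-out basis – percent inhibition of parasite-derived β-gal signal · Signal – luminescent β-galactosidase signal after 60 min lysis · Also added – 5000 T. cruzi trypomastigotes/well · Medium – Low-serum DMEM with 2% FBS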
Efflux pump inh = blocks antifungal efflux pumps in multiplex yeast assay. 330,000 compounds, 0.44% hits. S. cerevisiae Candida pump triplex, Nile Red efflux. inhibition, % at 10 µM;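 active = plate passing quality check with inhibition over a set limit, or well fluorescence over plate mean plus 4 SD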;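 also: Nile Red retained in pooled yeast measured as flow cytometry median fluorescence; 0% = buffer negative control and 100% = Enniatin B positive control; higher means more Nile Red kept so more efflux inhibition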
WT yeast gro inh = growth inhibition of WT yeast, mitochondrial fusion screen; mitochondrial fusion phenotypic screen, WT strain; inhibition, % at 10 µM; 190,000 compounds, 2.1% hits; AID 1362; in the data active = inhibition above about 58%; tested in S. cerevisiae
Mot1-301 SUMO = SUMOylation pathway inhibition by Mot1-301 growth rescue | 320,000 compounds, 1% hits | growth rescue, % at 18.8 µM | S. cerevisiae Mot1-301 growth rescue, ATP luminescence, 38.5C; percent above DMSO median, 100 means doubled;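 active = every valid replicate shows activation above 250% relative to neutral control wells; inactive = the rest, any valid replicate at or below 250%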;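 also: OY570 slx delta 5 strain wells were the positive control but not used for scaling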
Starred values were filed as active, the others as inactive; / = not tested or not shown; + = active, no number.

SMILES	CSC inhib	Beta apoptosis	T cruzi inh	Efflux pump inh	WT yeast gro inh	Mot1-301 SUMO
COC(=O)c1cccc(NC(=O)CC2C(=O)NCCN2C(=O)Nc2cc(C)cc(C)c2)c1 (stereo unspecified)	-1.7	-9.7	-1.4	-0.2	/	12.9
O=C1CCN(CCCc2ccccc2)CCN1[C@H](CO)Cc1ccccc1	2.1	-3.1	2.1	-0.1	/	2.8
CN(C)CCn1c(=O)n(Cc2ccccc2)c(=O)c2c3c(sc21)CCCCC3	-7.3	7.8	59.3*	0.0	/	-11.4
Cc1ccc(C)c(C(=O)c2c(C)nc3sccn23)c1	7.4	/	/	0.0	-12.2	3.7
CN(C)S(=O)(=O)c1ccc(N2CCCC2)c(C(=O)NNC(=O)COc2cccc(F)c2)c1	-8.6	-0.1	/	-0.1	/	6.1
CNCCCOc1cccc(Oc2ccccc2)c1	33.8	-3.0	60.2*	-0.3	21.6	32.3
C=C(C)CNC(=S)NN=C1c2ccccc2-c2ccccc21	53.9	7.3	0.0	0.3	69.9*	71.6
CCOC(=O)c1c(NC(=O)CSc2nnc(-c3ccncc3)n2Cc2ccco2)sc(C)c1C	-2.9	5.0	70.5*	-0.1	31.1	6.3
CC(C)=CCc1c(O)cc2c(=O)c3ccc(O)cc3oc2c1O	82.7*	-1.8	-0.8	-0.6	/	72.3
CC(C)(C)[C@H]1C=C(C(=O)N2CCN(Cc3ccccc3)CC2)O[C@@H](OCCCCO)C1	-3.7	-3.4	23.7	0.1	-27.6	38.0
C/C(=N\Nc1cccc(Cl)c1)c1ccc(-n2ccnc2)cc1	34.9	1.2	/	-0.2	66.1*	130.1
O=C1NC2(CCCCCC2)C(=O)N1Cc1ccccc1Br	-11.2	-2.5	-2.5	0.1	/	20.8
CCC(NS(=O)(=O)c1c(C)[nH]c(=O)[nH]c1=O)C12CC3CC(CC(C3)C1)C2 (stereo unspecified)	6.9	-6.8	-0.1	0.1	63.8*	-12.0
CC(=O)c1ccc(Nc2cc(C)nc3c(C)cc(C)cc23)cc1	-7.3	77.5*	21.4	0.0	25.4	-13.9
O=C(N/N=C/c1c[nH]c2ccc(Br)cc12)c1ccc2c(c1)OCO2	/	/	-6.2	-0.1	-7.3	1.4
CCOC(=O)c1cnc2ccc(C)cc2c1Sc1ccccc1C(=O)OC	2.9	-6.6	61.4*	-0.1	18.1	-3.2
Cc1cccc(Cl)c1OCCCCn1ccnc1	/	-2.3	65.6*	-0.4	25.2	342.9
COc1ccc(C(=O)C(CCCCC(CN(C)C)C(=O)c2ccc(OC)cc2)CN(C)C)cc1 (stereo unspecified)	1.5	0.6	26.6	0.0	-5.4	-9.4
NC(=O)c1cc(Br)cc2c3c([nH]c12)CCCC3	-8.6	-21.3	-13.6	-0.1	66.3*	38.1
COc1ccc(-c2cn[nH]c2-c2ccc(OCc3ccccc3)cc2O)cc1	102.1*	-11.3	17.4	0.0	/	-21.6
CCC(C)NC(=O)Cc1ccc(-c2ccccc2)cc1 (stereo unspecified)	16.0	0.5	61.6*	1.3	-2.9	25.2
C[C@H](NS(=O)(=O)OCC(Cl)(Cl)Cl)C1CC1c1ccccc1 (stereo partly specified)	39.5	0.1	5.6	0.0	/	71.1
CN(C)CCCN(C(=O)c1cccs1)c1nc2cc3c(cc2s1)OCO3	-1.9	-6.6	67.0*	-0.1	-8.7	-15.2
CNc1oc(C)nc1S(=O)(=O)c1ccc(C)cc1	-2.8	/	-8.2	0.1	67.6*	-15.5
O=C(Cc1ccccc1)Nc1cc(C(=O)c2ccccc2)ccc1N1CCOCC1	55.0	/	20.9	-0.2	4.6	6.1
SMILES	CSC inhib	Beta apoptosis	T cruzi inh	Efflux pump inh	WT yeast gro inh	Mot1-301 SUMO
CCN1CCN(C(=O)C2CCN(S(=O)(=O)c3ccc(SC)cc3)CC2)CC1	43.0	-0.3	-8.4	0.0	/	-10.1
O=C(Nc1cccc(Cl)c1)c1ccccc1	7.9	-0.2	/	-0.2	/	6.0
CCc1ccc(C(C)NC(=O)Cn2cnc3c(=O)n(C)c(=O)n(C)c32)cc1 (stereo unspecified)	-9.5	/	-38.3	-0.1	-4.1	-9.8
O=C(N/N=C/c1cc2c(cc1Br)OCO2)c1c[nH]c2ccccc12	-2.9	-3.0	61.7*	0.4	-23.1	83.2
Cc1ccc(CN2CCSc3ccc(C(=O)NCc4ccco4)cc32)cc1	83.6*	-6.1	3.9	-0.2	32.6	6.4
Cc1cc(C)c(NC(=O)CN(C)C(=O)CCC(=O)c2ccc(C)s2)c(C)c1	/	/	/	-0.1	/	/
CCOc1ccccc1N1CN(CC)CNC1=S	18.4	0.3	-7.5	0.1	-5.2	355.1*
CCOC(=O)c1cnc2c(OC)cccc2c1N1CCN(c2ccccn2)CC1	-5.8	8.2	21.8	0.6	8.9	-6.8
COC(=O)c1cc(NC(=O)c2cc(-c3ccccc3Cl)oc2C(F)(F)F)ccc1N1CCOCC1	89.5*	11.2	30.8	-0.1	/	-16.6
CN(C)NC(=S)NC(=O)C12CC3CC(CC(C3)C1)C2	10.7	-7.2	0.4	0.1	47.3	21.4
COc1ccc(C(=O)NC(C(=O)NCC2(N3CCCCC3)CCCCC2)C(C)C)cc1 (stereo unspecified)	/	-5.3	/	-0.4	/	-12.3
CCc1ccc(NC(=O)C(C)n2nc(C)c([N+](=O)[O-])c2C)cc1 (stereo unspecified)	14.4	9.9	-6.5	0.1	-4.9	338.9
O=[N+]([O-])c1ccc(Nc2c3ccccc3nc3ccccc23)cc1	/	/	3.0	/	77.2*	/
O=C(NCc1ccccc1)c1onc(CSc2ccc(Cl)cc2)c1C(=O)NCC1CC1	13.4	-1.2	4.2	-0.1	/	5.8
O=C(c1ccc2c(=O)n3c(nc2c1)CCCCC3)N1CCN(c2cccc(Cl)c2)CC1	68.6	8.6	9.0	0.1	/	12.2
CCOc1ccc(N2C(N)=NC(N)=NC2(C)C)cc1	0.7	2.7	-8.3	-0.1	1.9	-14.4
CC(=O)Nc1ccc(N=Cc2c(O)c(C(=O)Nc3ccccc3)cc3ccccc23)cc1	97.7*	12.3	-13.8	0.1	25.6	-18.4
CCc1ccc(NC(=S)NC2CC3CCCC(C2)N3Cc2cccs2)cc1 (stereo unspecified)	/	/	56.4*	-0.1	-1.1	16.6
O=C(O)c1ccccc1C(=O)Nc1ccc(-c2csc(-c3ccccc3)n2)cc1	10.7	-4.0	-8.2	-0.1	-18.3	21.2
O=C(COC(=O)/C=C/c1ccccc1[N+](=O)[O-])Nc1ccc2[nH]c(=O)[nH]c2c1	-17.1	-2.0	/	0.2	/	-12.1
COc1ccccc1NC(=S)N(Cc1ccccc1)Cc1ccccn1	6.5	-3.8	-15.2	0.0	57.4	-1.4
c1ccc(Cn2c(CNc3nc4ccccc4n3CCN3CCCCC3)nc3ccccc32)cc1	16.9	0.4	0.3	0.1	63.8*	226.6
OC(COc1cccc2ccccc12)CN1CCN(c2cccc(Cl)c2)CC1 (stereo unspecified)	36.2	-3.2	-6.3	0.4	/	96.3
C[C@]12CCC(O)CC1CCC1C2CC[C@]2(C)C(c3cc(C(F)(F)F)n[nH]3)CCC12 (stereo partly specified)	111.9*	19.5	9.3	0.0	/	210.9
COc1ccc(-c2ccc(SC)nn2)cc1	80.0*	60.4	3.7	-0.3	40.4	-53.1
Cc1ccc(CN2CCSc3ccc(C(=O)NC4CCN(Cc5ccccc5)CC4)cc32)cc1	23.9	20.2	57.5*	0.2	66.3	-4.3
